High-throughput results (PubChem)
A selection: hits, their analogues and other compounds. The true share with any hit is near 2.3%.
HNF4A DNA FP = change in binding of human HNF4A to DNA, primary screen, biochemical, fluorescence polarization, FITC-DNA; Hepatocyte nuclear factor 4-alpha (Homo sapiens), P41235; 1 h; 0.3% of 360,000 active; activity change, % at 10 µM; AID 1224865, 2016; in the data active means activity change above about 30%, passing the limit was not always enough
CRFBP-R2 block = antagonists of CRF-BP/CRF-R2 complex, primary screen, cell-based, HEK293, calcium dye fluorescence, uHTS; 0.59% of 350,000 active; AID 588475, 2011; inhibition, % at 11.8 µM; CRF-induced calcium fluorescence;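 active means inhibition of the ligand-induced calcium signal above about 50% at the single tested concentration, limit read from the data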
CSN deneddyl inh = inhibitors of CSN-mediated cullin deneddylation, primary screen, biochemical, fluorescence polarization, uHTS; Purified CSN, SCF-Nedd8-OG deneddylation; 0.38% of 360,000 active; COP9 signalosome complex subunit 5 (Homo sapiens), Q92905; inhibition, % at 12.5 µM;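 active means pattern-corrected inhibition above about 35%, with an unprinted fluorescence ratio check between 0.5 and 1.5, limit read from the data, passing the limit was not always enough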;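 further: 0% = enzyme with substrate and 100% = substrate without enzyme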
Target sequence (Q92905 whole entry, looked up, one chain of several): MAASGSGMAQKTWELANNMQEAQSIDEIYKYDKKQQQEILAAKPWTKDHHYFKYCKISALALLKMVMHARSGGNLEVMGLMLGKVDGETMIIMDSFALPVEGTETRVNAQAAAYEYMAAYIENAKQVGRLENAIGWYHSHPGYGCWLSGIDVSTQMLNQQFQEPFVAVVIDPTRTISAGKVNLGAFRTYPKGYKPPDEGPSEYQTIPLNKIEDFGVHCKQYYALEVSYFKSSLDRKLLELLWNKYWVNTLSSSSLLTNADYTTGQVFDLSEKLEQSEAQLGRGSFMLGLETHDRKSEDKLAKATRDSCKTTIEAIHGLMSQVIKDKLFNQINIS
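test system = HEK293T-derived human Csn5 enzyme | amount = 0.24 nM Csn5 enzyme, final concentration | medium = Tris/NaCl/DTT buffer, pH 7.5 | schedule = 90 min reaction at room temperature | signal = FP | evaluation = inhibition of Csn5 cleavage, % | compound dosing = single dose of 12.5 µM compound with 0.25% DMSO | probe or stimulus = 10 nM SCFSkp2-Nedd8OG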
Rpn11 inh = Rpn11 (PSMD14) deubiquitinase inhibitors, primary screen, biochemical, fluorescence polarization, uHTS; calls only at 20 µM; 0.59% of 360,000 active; human 26S proteasome, Ub4-pepOG fluorescence polarization; 20S core pre-blocked with epoxomicin; AID 588493, 2011;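 active means inhibition at 20 µM, scaled to each plate's controls, above about 33%, limit read from the data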
TPT1 inh = Candida albicans TPT1 enzyme inhibitors, primary screen, biochemical, fluorescence polarization | tRNA 2'-phosphotransferase TPT1 (Candida albicans SC5314) | recombinant caTPT1, FP RNA substrate dephosphorylation | AID 1962, 2009 | inhibition, % at 5 µM | 0.81% of 300,000 active;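 active means inhibition above the mean of all tested compounds plus 3 SD, set per screening campaign, cut at about 24% in these data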;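 further: plate controls were DMSO alone for no effect and ferristatin control at 100 nM for full effect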
CRFBP-R2 agonist = agonists of CRF-BP/CRF-R2 complex, primary screen, cell-based, HEK293, calcium dye fluorescence, uHTS; calcium dye fluorescence (FLIPR); percent of saturating CRF peptide response; 0.46% of 350,000 active; AID 588473, 2011; activation, % at 13.2 µM; CRF-binding protein / CRF receptor 2 complex (human);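 active means activation of at least 50%, plus an integration ratio under a set limit after plate pattern correction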;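 further: plate controls were neutral control wells without compound for no effect and CRF at EC100 for full effect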
TPT1 inh confirm = Candida albicans TPT1 inhibitors, confirmation, biochemical, fluorescence polarization, triplicate. 74% of 2,400 active. inhibition, % at 5 µM. AID 2149, 2009. recombinant caTPT1, RNase T1 coupled. shares compounds with TPT1 inh;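 active means inhibition above the primary screen limit, the mean inhibition of all tested compounds plus 3 SD, cut at about 25% in these data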
RNase T1 counter = RNase T1 inhibitors, counter-screen for TPT1 inhibitor project, biochemical, fluorescence polarization; shares compounds with TPT1 inh; RNase T1 cleavage, 1536-well; inhibition, % at 5 µM; 83% of 2,400 active;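 active means inhibition above the solvent-only control well mean plus 3 SD, limit set per screening run, cut at about 23% in these data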;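 further: plate controls were DMSO wells with enzyme for no effect and wells without RNase T1 for full effect; inhibitors block cleavage so intact labeled substrate keeps polarization high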
Target sequence (P00651 whole entry, looked up): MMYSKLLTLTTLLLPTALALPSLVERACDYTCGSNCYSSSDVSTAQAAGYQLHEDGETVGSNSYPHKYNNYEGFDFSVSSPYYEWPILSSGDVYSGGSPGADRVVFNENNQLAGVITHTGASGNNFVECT
Numbers without * were called inactive; i = inactive; · = not tested or not shown.

SMILES	HNF4A DNA FP	CRFBP-R2 block	CSN deneddyl inh	Rpn11 inh	TPT1 inh	CRFBP-R2 agonist	TPT1 inh confirm	RNase T1 counter
CC1(C)CC(NNCCC#N)=CC(=[N+]2CCCC2)C1	5	-3	-6	i	49*	0	54*	69*
O=c1c(O)c(-c2cccs2)oc2ccccc12	-7	-64	-1	i	25*	108*	25*	36*
Cc1ccccc1C(=O)NC(=S)NCC1CCCO1 (stereo unspecified)	2	-1	0	i	-1	-2	·	·
O=C(C1=NN(c2ccccc2)C2C(=O)N(c3ccccc3Cl)C(=O)C12)c1ccccc1 (stereo unspecified)	10	-138	4	i	31*	135*	32*	46*
CC(C)C(=O)Nc1ccc(NC(=S)NC(=O)c2cc3ccccc3o2)cc1	0	1	-1	i	4	-3	·	·
O=[N+]([O-])c1ccc(N/N=C/c2ccccc2)c(F)c1	12	-103	3	i	27*	0	44*	54*
Cc1nn(-c2ccccc2)c2[nH]c(=O)cc(C(F)(F)F)c12	0	9	4	i	-2	6	·	·
CN(C)/C=C/C(=O)c1ccc(Br)cc1	1	18	4	i	2	-3	·	·
COc1cc(/C=C2\SC(=Nc3ccccc3)NC2=O)cc(Cl)c1O	123	-159	150	·	105*	213*	114*	110*
COc1ccc(OCC(=O)N2CCN(S(=O)(=O)c3ccc4c(c3)OCCO4)CC2)cc1	3	7	0	i	·	-2	·	·
Cc1ccc(C)c(N/C=C(\C#N)c2nc3ccccc3o2)c1	4	-18	4	i	0	8	·	·
O=C(NC1(C(F)(F)F)C(=O)Nc2c1c(=O)[nH]c(=O)n2Cc1ccccc1)c1ccc(Cl)cc1Cl (stereo unspecified)	10	7	-1	i	2	0	·	·
N#Cc1cc(NC(=O)c2ccc(F)cc2)c(=O)n2c1[nH]c1ccccc12	·	·	·	·	28*	·	30*	38*
CCOC(=O)C1CCN(c2ncnc3c2cnn3-c2ccccc2)CC1	-3	7	5	i	-1	0	·	·
COc1ccc(C(=O)/C=C/c2cn(CC(O)CN3CCN(C)CC3)c3ccccc23)cc1OC (stereo unspecified)	48*	-8	55*	·	50*	22	61*	72*
COc1ccc(N/C=C2\CCc3ccccc3C2=O)cc1	22	-17	18	·	51*	8	59*	71*
Brc1ccc(C2=CSC3=NCCN23)cc1	-5	3	0	i	-7	-4	·	·
CCCC(NC(=O)c1c(C)noc1C)C12CC3CC(CC(C3)C1)C2 (stereo unspecified)	0	-4	3	i	81*	-1	25*	35*
O=C1S/C(=C\C=C\c2ccco2)C(=O)N1c1ccc(O)cc1	2	8	32	i	11	3	·	·
CC(=O)/C(N=Nc1cc(C)ccc1O)=C(\C)O	20	-27	27	·	44*	9	29*	48*
Cn1cc(/C=C/c2cc[n+](C)cc2)c2cc(F)ccc21	20	-49	-74	·	40*	41	49*	56*
CN(C)c1ccc(C2C=C(c3ccc(Cl)cc3OC(F)F)Nc3ncnn32)cc1 (stereo unspecified)	34	-63	24	·	49*	59*	43*	56*
O=C(O)CN1C(=O)/C(=C\c2ccccc2OCc2ccccc2)SC1=S	-2	-11	6	i	·	0	·	·
COc1cc(C2C3=C(CCCC3=O)Nc3c2c(C)nn3-c2cccc(C)c2)cc(OC)c1O (stereo unspecified)	-3	7	0	i	-2	0	·	·
CCNc1ccc(Br)cc(C(=O)/C=C/c2ccccc2Cl)c1=O	-9	-9	35	i	53*	7	88*	94*
SMILES	HNF4A DNA FP	CRFBP-R2 block	CSN deneddyl inh	Rpn11 inh	TPT1 inh	CRFBP-R2 agonist	TPT1 inh confirm	RNase T1 counter
CCn1c(SCc2ccc(Cl)cc2)nc2nc3c(cc2c1=O)CCCC3	6	7	-1	i	-4	-1	·	·
CCn1c(O)c(C=Nc2ccccc2)sc1=S	·	-12	·	·	25*	2	22	28*
CCC1(CC)NC(=O)N(CC(=O)Nc2sc3c(c2C(N)=O)CCC3)C1=O	3	-6	41*	i	28*	0	37*	48*
Cc1cc(C)cc(N=Cc2[nH]c3ccc(Br)c(Cl)c3c2O)c1	27	-151	-11	i	121*	197*	111*	111*
CCN1C(=O)[C@@H]2Cc3c([nH]c4ccccc34)C(c3ccc(OC)cc3)N2C1=S (stereo partly specified)	43*	7	24	·	65*	4	48*	60*
CCN(CC)C(=O)c1ccc(Oc2ccc([N+](=O)[O-])cc2Cl)cc1	1	13	-1	i	44*	-3	5	7
O=S(=O)(c1cc(Cl)ccc1Cl)N1CCN2CCCC2C1 (stereo unspecified)	-1	1	-1	i	-5	-1	·	·
CCCCCc1ccc(C2=NNC(=O)CC2)cc1	-4	3	2	i	2	-1	·	·
COc1cccc(C2CCCCN2Cc2nc(-c3ccc(C)o3)oc2C)c1 (stereo unspecified)	9	5	10	i	27*	0	31*	41*
CCCCN1C(=O)C2(NNc3ccccc3O2)c2ccccc21 (stereo unspecified)	69*	10	7	·	91*	-2	94*	102*
N#Cc1ccc(-c2ccccc2)nc1SCC(=O)c1cccc(Cl)c1	4	-9	3	i	45*	5	27*	36*
Cc1nc(N)ncc1-c1ccc2c(c1)OCO2	2	12	6	i	1	0	·	·
